Measurements as given in ChEMBL document CHEMBL3297703, “Novel quinuclidinyl heteroarylcarbamate derivatives as muscarinic receptor antagonists” (Bioorg Med Chem, 2014).
Active and inactive are the calls of the source. The rule behind the calls is not given here.

Key:
[1] = molecular target: Muscarinic acetylcholine receptor M3 (Rattus norvegicus, UniProt P08483); assay: Displacement of [3H]-NMS from Sprague-Dawley rat muscarinic M3 receptor in submandibular gland
[2] = molecular target: T1, Muscarinic acetylcholine receptor M1 (Rattus norvegicus, UniProt P08482); assay: Displacement of [3H]-NMS from Sprague-Dawley rat muscarinic M1 receptor in cortex membrane; type: cell membranes
T1 sequence (P08482 whole entry): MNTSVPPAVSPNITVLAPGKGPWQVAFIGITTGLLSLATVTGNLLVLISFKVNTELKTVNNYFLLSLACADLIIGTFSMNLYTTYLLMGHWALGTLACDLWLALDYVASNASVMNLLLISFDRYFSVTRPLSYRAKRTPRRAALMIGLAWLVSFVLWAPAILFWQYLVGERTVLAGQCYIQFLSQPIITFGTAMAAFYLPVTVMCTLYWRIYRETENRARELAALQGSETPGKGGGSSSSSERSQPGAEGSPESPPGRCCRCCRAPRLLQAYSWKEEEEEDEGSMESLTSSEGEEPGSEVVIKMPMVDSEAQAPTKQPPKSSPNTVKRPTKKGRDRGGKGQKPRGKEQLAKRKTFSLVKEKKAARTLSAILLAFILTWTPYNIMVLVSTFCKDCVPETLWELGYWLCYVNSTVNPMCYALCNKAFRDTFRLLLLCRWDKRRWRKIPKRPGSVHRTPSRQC

[3] = molecular target: T2, Muscarinic acetylcholine receptor M2 (Rattus norvegicus, UniProt P10980); assay: Displacement of [3H]-NMS from Sprague-Dawley rat muscarinic M2 receptor in heart
T2 sequence (P10980 whole entry): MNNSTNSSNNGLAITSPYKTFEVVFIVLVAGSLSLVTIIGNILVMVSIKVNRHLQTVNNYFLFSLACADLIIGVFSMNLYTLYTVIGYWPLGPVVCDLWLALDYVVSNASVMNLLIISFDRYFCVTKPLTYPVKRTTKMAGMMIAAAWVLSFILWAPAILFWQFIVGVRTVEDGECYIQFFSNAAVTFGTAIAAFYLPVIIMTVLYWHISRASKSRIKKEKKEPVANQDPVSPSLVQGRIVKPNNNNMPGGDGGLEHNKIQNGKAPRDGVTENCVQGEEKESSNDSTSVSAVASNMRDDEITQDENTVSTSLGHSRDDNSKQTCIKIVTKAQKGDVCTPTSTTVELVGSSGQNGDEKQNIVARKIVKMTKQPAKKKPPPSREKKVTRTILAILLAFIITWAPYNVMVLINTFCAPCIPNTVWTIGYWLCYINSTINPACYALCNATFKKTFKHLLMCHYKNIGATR

Rattus norvegicus [4] = species: Rattus norvegicus; assay: Effect on CCh-induced salivation in Sprague-Dawley rat after 24 hrs; type: ADME, organism-based; conditions: in vivo
Procedure, shortened: (§1)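 Anaesthetised, cannulated male Sprague-Dawley rats dosed once intratracheally; 24 h later CCh (30 μg/kg) given, with bronchoconstriction (airway pressure via transducer) and salivation (net weight gain of cotton balls in oral cavity) recorded together in the same animal.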

Rattus norvegicus [5] = assay: Bronchodilatory effect in it dosed Sprague-Dawley rat assessed as inhibition of CCh-induced bronchoconstriction after 24 hrs; type: functional; conditions: read-out: ID50 (the source's name); procedure, shortened: as §1
Rattus norvegicus [6] = species: Rattus norvegicus; assay: Ratio of ID50 for effect on CCh-induced salivation in Sprague-Dawley rat to ID50 for inhibition of CCh-induced bronchoconstriction Sprague-Dawley rat
Rattus norvegicus [7] = assay: Bronchodilatory effect in Sprague-Dawley rat assessed as inhibition of CCh-induced bronchoconstriction at 0.5 ug/kg, it after 0.5 hrs; type: functional
Procedure, shortened: (§2)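 Male Sprague-Dawley rats (250–400 g) anaesthetised with pentobarbital sodium (50 mg/kg i.p.), tracheally cannulated, given pancuronium bromide 0.2 mg/kg i.v. Compound given intratracheally at 0.5 μg/kg; CCh 30 μg/kg challenge at 0.25, 0.5, 2 or 24 h post-dose; airway pressure by pressure transducer. Inhibition expressed as mean percentage of control value, n = 3.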

Rattus norvegicus [8] = assay: Bronchodilatory effect in Sprague-Dawley rat assessed as inhibition of CCh-induced bronchoconstriction at 0.5 ug/kg, it after 2 hrs; type: functional; procedure, shortened: as §2
Rattus norvegicus [9] = assay: Bronchodilatory effect in Sprague-Dawley rat assessed as inhibition of CCh-induced bronchoconstriction at 0.5 ug/kg, it after 0.25 hrs; type: functional; procedure, shortened: as §2
Rattus norvegicus [10] = assay: Bronchodilatory effect in Sprague-Dawley rat assessed as inhibition of CCh-induced bronchoconstriction at 0.5 ug/kg, it after 24 hrs; type: functional; procedure, shortened: as §2
Rattus norvegicus [11] = assay: Bronchodilatory effect in it dosed Sprague-Dawley rat assessed as inhibition of CCh-induced bronchoconstriction at 15 mins to 1 hr; type: functional, organism-based
[12] = molecular target: Muscarinic acetylcholine receptor M3 (Rattus norvegicus) (UniProt P08483); assay: Displacement of [3H]-NMS from Sprague-Dawley rat muscarinic M3 receptor in submandibular gland measured after single/double washout
Chain of Muscarinic acetylcholine receptor M3 (Rattus norvegicus) (P08483 whole entry, looked up): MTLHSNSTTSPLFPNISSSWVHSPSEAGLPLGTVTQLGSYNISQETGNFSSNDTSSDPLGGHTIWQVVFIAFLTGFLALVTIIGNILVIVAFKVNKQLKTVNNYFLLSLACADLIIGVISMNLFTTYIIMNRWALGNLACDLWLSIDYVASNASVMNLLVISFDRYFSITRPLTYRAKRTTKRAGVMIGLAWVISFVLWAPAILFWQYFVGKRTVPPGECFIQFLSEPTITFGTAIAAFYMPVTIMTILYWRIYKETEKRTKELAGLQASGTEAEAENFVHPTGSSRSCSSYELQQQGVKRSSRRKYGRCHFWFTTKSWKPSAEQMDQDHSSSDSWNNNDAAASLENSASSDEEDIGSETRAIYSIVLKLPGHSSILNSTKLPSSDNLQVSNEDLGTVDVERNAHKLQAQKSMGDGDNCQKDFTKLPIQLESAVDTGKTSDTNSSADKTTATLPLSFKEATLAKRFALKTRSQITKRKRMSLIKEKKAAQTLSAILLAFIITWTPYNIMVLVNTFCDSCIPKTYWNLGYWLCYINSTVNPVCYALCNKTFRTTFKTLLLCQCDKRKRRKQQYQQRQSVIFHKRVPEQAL

Lung = assay: Drug uptake in it dosed Sprague-Dawley rat lung after 24 hrs; type: ADME, organism-based; conditions: in vivo, inhaled_or_intranasal
[13] = Drug uptake in it dosed Sprague-Dawley rat submandibular gland after 24 hrs; type: ADME, organism-based; conditions: in vivo

Chain of Muscarinic acetylcholine receptor M3 (P08483 whole entry): as the sequence (P08483 whole entry, looked up) above

Row | Compound | Ki [1] [nM] | Ki [2] [nM] | Ki [3] [nM] | also measured
1 | O=C(Nc1ncsc1-c1ccccc1)O[C@H]1CN2CCC1CC2 | 0.93 | 0.75 | 1.9 | 
2 | O=C(Nc1ccsc1-c1ccccc1)OC12CCN(CC1)CC2 | 0.056 | 0.095 | 0.46 | 
3 | O=C(O[C@H]1C[N+]2(CCCOc3ccccc3)CCC1CC2)C(O)(c1cccs1)c1cccs1.[Br-] [ACLIDINIUM BROMIDE] |  |  |  | ID50 (Rattus norvegicus [4]): 9.4 µg/kg; ED50 (Rattus norvegicus [5]): 0.4 µg/kg; Ratio (Rattus norvegicus [6]): 24
4 | O=C(Nc1ccsc1-c1ccccc1)O[C@H]1CN2CCC1CC2 | 0.19 | 0.19 | 0.82 | 
5 | C[N+]12CCC(CC1)[C@@H](OC(=O)Nc1ncsc1-c1cccc(Cl)c1)C2 | 0.25 | 0.31 | 1.2 | inhibition in vivo at 0.0005 mg/kg (Rattus norvegicus [7]): 64%; inhibition in vivo at 0.0005 mg/kg (Rattus norvegicus [8]): 50%; inhibition in vivo at 0.0005 mg/kg (Rattus norvegicus [9]): 64%
6 | C[N+]12CCC(OC(=O)Nc3ncsc3-c3ccccc3)(CC1)CC2 | 0.064 | 0.055 | 0.12 | inhibition in vivo at 0.0005 mg/kg (Rattus norvegicus [10]): 61%
7 | C[N+]12CCC(OC(=O)Nc3ncsc3-c3cccc(C(F)(F)F)c3)(CC1)CC2 | 1.8 | 2.3 | 14 | 
8 | C[N+]12CCC(OC(=O)Nc3ncsc3-c3cc(Cl)cc(Cl)c3)(CC1)CC2 | 0.12 | 0.12 | 0.64 | 
9 | O=C(Nc1ncoc1-c1ccccc1)O[C@H]1CN2CCC1CC2 | 9.7 | 8.7 | 59 | 
10 | C[N+]12CCC(OC(=O)Nc3ncsc3-c3cccc(Cl)c3)(CC1)CC2 [listing 1 of 2 here] |  |  |  | inhibition (Rattus norvegicus [11]): Active; inhibition [12]: inactive
11 | C[N+]12CCC(OC(=O)Nc3ncsc3-c3cccc(Cl)c3)(CC1)CC2 [listing 2 of 2 here] | 0.049 | 0.041 | 0.053 | inhibition in vivo at 0.0005 mg/kg (Rattus norvegicus [7]): 67%; inhibition in vivo at 0.0005 mg/kg (Rattus norvegicus [8]): 84%; inhibition in vivo at 0.0005 mg/kg (Rattus norvegicus [9]): 67%; inhibition in vivo at 0.0005 mg/kg (Rattus norvegicus [10]): 82%
12 | C[N+]1(C)CCC(OC(=O)C(O)(c2ccccc2)C2CCCC2)C1.[Br-] (stereo not drawn) [GLYCOPYRRONIUM BROMIDE] |  |  |  | inhibition (Rattus norvegicus [11]): Active; ED50 (Rattus norvegicus [5]): 3.4 µg/kg
13 | CC(C)[N+]1(C)C2CCC1CC(OC(=O)C(CO)c1ccccc1)C2 (stereo not drawn) |  |  |  | inhibition in vivo at 0.0005 mg/kg (Rattus norvegicus [7]): 85%; inhibition in vivo at 0.0005 mg/kg (Rattus norvegicus [8]): 83%; inhibition in vivo at 0.0005 mg/kg (Rattus norvegicus [9]): 70%; inhibition [12]: inactive; inhibition in vivo at 0.0005 mg/kg (Rattus norvegicus [10]): 15%
14 | O=C(Nc1ncsc1-c1ccccc1)OC12CCN(CC1)CC2 |  | 0.39 | 0.8 | 
15 | C[N+]12CCC(OC(=O)Nc3ccsc3-c3ccccc3)(CC1)CC2 | 0.02 | 0.02 | 0.027 | inhibition in vivo at 0.0005 mg/kg (Rattus norvegicus [7]): 78%; inhibition in vivo at 0.0005 mg/kg (Rattus norvegicus [8]): 86%; inhibition in vivo at 0.0005 mg/kg (Rattus norvegicus [9]): 42%
16 | C[N+]12CCC(OC(=O)Nc3ncsc3-c3ccc(F)cc3)(CC1)CC2 | 0.1 | 0.073 | 0.21 | 
17 | C[N+]1(C)[C@@H]2C[C@@H](OC(=O)C(O)(c3cccs3)c3cccs3)C[C@H]1[C@@H]1O[C@@H]12.O.[Br-] [TIOTROPIUM BROMIDE] | 0.3 | 0.16 | 0.15 | inhibition in vivo at 0.0005 mg/kg (Rattus norvegicus [7]): 59%; inhibition in vivo at 0.0005 mg/kg (Rattus norvegicus [8]): 83%; inhibition in vivo at 0.0005 mg/kg (Rattus norvegicus [9]): 44%; Drug uptake (Lung): Active; Drug uptake [13]: Active; ID50 (Rattus norvegicus [4]): 1.9 µg/kg; inhibition [12]: Active; ED50 (Rattus norvegicus [5]): 0.12 µg/kg; inhibition in vivo at 0.0005 mg/kg (Rattus norvegicus [10]): 78%; Ratio (Rattus norvegicus [6]): 16
18 | C[N+]12CCC(OC(=O)Nc3ncsc3-c3cccc(Cl)c3)(CC1)CC2.[Br-] |  |  |  | Drug uptake (Lung): Active; Drug uptake [13]: Active; ID50 (Rattus norvegicus [4]): 4.2 µg/kg; ED50 (Rattus norvegicus [5]): 0.08 µg/kg; Ratio (Rattus norvegicus [6]): 53
19 | O=C(Nc1cscc1-c1ccccc1)OC12CCN(CC1)CC2 | 0.21 | 0.51 | 3.6 | 
20 | O=C(Nc1scnc1-c1ccccc1)O[C@H]1CN2CCC1CC2 | 12 | 8.7 | 39 | 
21 | O=C(Nc1sccc1-c1ccccc1)OC12CCN(CC1)CC2 | 0.12 | 0.33 | 1.4 | 
22 | C[N+]12CCC(CC1)[C@@H](OC(=O)Nc1ncsc1-c1ccccc1)C2 | 0.37 | 0.37 | 1.2 | inhibition in vivo at 0.0005 mg/kg (Rattus norvegicus [7]): 62%; inhibition in vivo at 0.0005 mg/kg (Rattus norvegicus [8]): 54%; inhibition in vivo at 0.0005 mg/kg (Rattus norvegicus [9]): 74%; inhibition in vivo at 0.0005 mg/kg (Rattus norvegicus [10]): 14%
23 | O=C(Nc1ccsc1-c1ccccc1)O[C@@H]1CN2CCC1CC2 | 4 | 4.6 | 13 | 
24 | O=C(Nc1ccccc1-c1ccccc1)OC12CCN(CC1)CC2 | 0.14 | 0.32 | 3.8 | 
